Compounds with a hit are over-represented: about 2.4% of the library has one in this group of screens.
MC4R barr agon: human MC4R agonism via beta-arrestin; P32245; U2OS MC4R beta-arrestin complementation, luminescence; percent of melanotan II response, DMSO zero; activation, % at 8.9 µM; hit rate 0.98% among 360,000;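 active means activation above a per-plate cutoff, the mean activation of sample wells on that plate plus 3 SD, cut at about 8% in these data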
Target sequence (P32245 whole entry, looked up): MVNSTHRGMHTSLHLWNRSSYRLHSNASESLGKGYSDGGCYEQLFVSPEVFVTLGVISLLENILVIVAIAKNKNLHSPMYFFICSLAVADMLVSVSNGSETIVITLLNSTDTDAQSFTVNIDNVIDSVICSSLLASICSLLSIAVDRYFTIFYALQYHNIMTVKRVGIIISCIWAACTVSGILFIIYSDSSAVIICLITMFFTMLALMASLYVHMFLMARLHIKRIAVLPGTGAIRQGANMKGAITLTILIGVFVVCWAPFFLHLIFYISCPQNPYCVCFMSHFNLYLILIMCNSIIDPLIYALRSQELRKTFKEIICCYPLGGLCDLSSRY
MOR-DOR inv ag: inverse agonists of human mu-delta opioid receptor heterodimerization. cell-based MOR-DOR heterodimer luminescence, inverse agonism. inhibition, % at 9.3 µM. hit rate 0.21% among 340,000. AID 504357; in the data active means inhibition above about 22%, passing the limit was not always enough;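 further: 0% = cells with DMSO and 100% = wells without cells with DMSO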
MC4R antagonist: antagonists of human melanocortin 4 receptor (MC4R) | P32245 | MC4R-expressing cells, MTII-stimulated cAMP, LANCE TR-FRET | inhibition, % at 6.5 µM | hit rate 0.48% among 360,000 | AID 540295;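 active means inhibition above its plate's cutoff, the mean of tested wells on that plate plus 3 SD, cut at about 29% in these data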;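 further: 0% = Melanotan II alone and 100% = Melanotan II plus saturating MCL0020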
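Assay system: human MC4R-expressing U2OS cells; reagent: Melanotan II stimulation of cells; dosing: 6.5 µM single dose; timing: compound 30 min, challenge 1 h, detection 1 h; signal: TR-FRET cAMP assay; replicates: one well per compound, no replicates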
HTR5A ag ctr: counter-screen for OPRM1-OPRD1 agonists: human HTR5A agonism. P47898. HTR5A agonist assay, luminescence, cell-based. activation, % at 9.3 µM. hit rate 0.61% among 340,000; in the data active means activation mostly above about 9.5%, no sharp cut-off; inactive means mostly below about 7.6%;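 further: 0% = cells with vehicle only and 100% = reference agonist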
Target sequence (P47898 whole entry, looked up): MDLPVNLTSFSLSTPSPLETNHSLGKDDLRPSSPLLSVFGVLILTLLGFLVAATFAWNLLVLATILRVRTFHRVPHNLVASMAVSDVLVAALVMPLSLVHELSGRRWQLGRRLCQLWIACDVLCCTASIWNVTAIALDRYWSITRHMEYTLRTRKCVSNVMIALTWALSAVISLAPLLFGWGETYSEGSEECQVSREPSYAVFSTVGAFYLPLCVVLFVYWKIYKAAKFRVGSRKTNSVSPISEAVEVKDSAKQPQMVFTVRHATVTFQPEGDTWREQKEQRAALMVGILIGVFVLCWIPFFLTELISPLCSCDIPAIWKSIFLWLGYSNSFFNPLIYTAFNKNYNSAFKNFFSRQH
HTR5A inv ag: inverse agonist of human HTR5A in OPRM1-OPRD1 counter-screen; P47898; HTR5A cell line, luminescence, inverse agonism; inhibition, % at 9.3 µM; hit rate 0.083% among 340,000; AID 504634; in the data active means inhibition mostly above about 23%, no sharp cut-off; inactive means mostly below about 18%;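 further: 0% = cells with DMSO and 100% = no-cell wells with DMSO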
OPRM1-OPRD1 ag: agonists of human mu-delta opioid receptor heterodimerization; AID 504326; activation, % at 9.3 µM; hit rate 0.3% among 340,000; P35372+P41143; cells, OPRM1-OPRD1 heterodimerization, luminescence; in the data active means activation above about 18%;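 further: 0% = vehicle-treated cells and 100% = reference agonist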
MC4R barr conf: human MC4R beta-arrestin agonism confirmation; hit rate 31% among 2,400; activation, % at 8.9 µM; U2OS MC4R beta-arrestin recruitment, luminescence; scaled DMSO 0%, Melanotan II 100%; shares compounds with MC4R barr agon;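 active means mean activation across replicates above the hit cutoff set in the earlier primary screen, cut at about 8% in these data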
MOR-DOR barr ag: OPRM1-OPRD1 heterodimer agonism counter-screen | AID 602194 | U2OS PathHunter beta-arrestin, beta-gal luminescence; percent of deltorphin B response, DMSO zero | shares compounds with MC4R barr agon | activation, % at 9.2 µM | hit rate 5.8% among 2,400;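 active means mean activation across replicates exceeds the hit threshold derived in the earlier primary screen, cut at about 18% in these data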;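 further: 100% = deltorphin B at 0.9 µM final and 0% = DMSO alone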
Starred values were filed as active, the others as inactive.

COc1ccc(S(=O)(=O)N2CCCCC2)cc1NC(=O)Cc1ccsc1 was read as MC4R barr agon 0.5, MOR-DOR inv ag -3.9, MC4R antagonist 1.9, HTR5A ag ctr -2.9, HTR5A inv ag 3.3 and OPRM1-OPRD1 ag 1.0.
`Cc1ccc(Oc2cc([N+](=O)[O-])cc3c2C(=O)Nc2ccccc2O3)cc1` gave MC4R barr agon 13.7*, MOR-DOR inv ag -75.0, MC4R antagonist 6.5, HTR5A ag ctr 9.8, HTR5A inv ag -18.5, OPRM1-OPRD1 ag 11.1, MC4R barr conf 1.9 and MOR-DOR barr ag 7.7.
`COc1cc2c(cc1NC(=S)Nc1cccc(C)c1)oc1ccccc12` gave MC4R barr agon 0.0, MOR-DOR inv ag 2.2, MC4R antagonist 12.6, HTR5A ag ctr 3.0, HTR5A inv ag 12.2 and OPRM1-OPRD1 ag -0.4.
For NC(Cc1ccc(C(F)(F)F)cc1)c1csc(Nc2ccc(C(=O)NCc3ccco3)cn2)n1 (stereo unspecified) the results were MC4R barr agon 15.8*, MC4R antagonist 11.1, MC4R barr conf 32.1* and MOR-DOR barr ag 12.8.
CCCc1nc2nc(C)c(NS(=O)(=O)c3ccc(Cl)cc3)c(=O)n2[nH]1 was read as MC4R barr agon -1.4, MOR-DOR inv ag 24.2, MC4R antagonist -2.5, HTR5A ag ctr 1.5, HTR5A inv ag -4.3 and OPRM1-OPRD1 ag -4.5.
For COc1ccc(C)cc1S(=O)(=O)n1c([N+](=O)[O-])cnc1C the results were MC4R barr agon -0.7, MOR-DOR inv ag 10.4, MC4R antagonist 3.9, HTR5A ag ctr 1.6, HTR5A inv ag -4.4 and OPRM1-OPRD1 ag -2.0.
Screening O=C(CSc1nc2ccccc2o1)Nc1nc2c(s1)CCCC2 returned MC4R barr agon -1.6, MOR-DOR inv ag -27.4, MC4R antagonist -2.6, HTR5A ag ctr 0.5, HTR5A inv ag -38.7 and OPRM1-OPRD1 ag 5.4.
`O=[N+]([O-])c1ccc(S(=O)(=O)Nc2ccc(-c3ccccc3)cc2)cc1` gave MC4R barr agon 14.6*, MC4R antagonist 5.9, MC4R barr conf 0.6 and MOR-DOR barr ag 7.3.
For O=C(COC(=O)/C=C/c1cccc(C(F)(F)F)c1)NC(=O)NCc1ccco1 the results were MC4R barr agon 15.2*, MOR-DOR inv ag -11.0, MC4R antagonist -4.7, HTR5A ag ctr 2.4, HTR5A inv ag 5.2, OPRM1-OPRD1 ag 2.8, MC4R barr conf 2.8 and MOR-DOR barr ag 6.8.
`COc1cc(OC)cc(-c2sc3ccc(OC)cc3c2C#CC2(N)CCCCC2)c1` gave MC4R barr agon 21.1*, MOR-DOR inv ag -77.3, MC4R antagonist 17.7, HTR5A ag ctr 3.9, HTR5A inv ag -4.8, OPRM1-OPRD1 ag 13.8, MC4R barr conf 14.5* and MOR-DOR barr ag 6.2.
COc1cccc(-c2ccc(C#N)c(SCC(=O)NCc3ccco3)n2)c1 was read as MC4R barr agon 18.8*, MOR-DOR inv ag 0.9, MC4R antagonist 2.0, HTR5A ag ctr 0.7, HTR5A inv ag 14.3, OPRM1-OPRD1 ag -0.2, MC4R barr conf -2.5 and MOR-DOR barr ag 16.7.
COc1nc2c(C)cccc2cc1-c1noc(-c2ccco2)n1 was read as MC4R barr agon 14.4*, MOR-DOR inv ag -10.5, MC4R antagonist 3.1, HTR5A ag ctr -5.0, HTR5A inv ag 12.4, OPRM1-OPRD1 ag 2.5, MC4R barr conf 5.0 and MOR-DOR barr ag 2.5.
Cc1ccc(C)c(S(=O)(=O)NC(C)CCc2ccccc2)c1 (stereo unspecified) was read as MC4R barr agon 3.7, MOR-DOR inv ag -68.0, MC4R antagonist 2.6, HTR5A ag ctr 0.3, HTR5A inv ag 0.6 and OPRM1-OPRD1 ag 8.3.
CC(C)Cn1c(=S)[nH]c2cc(C(=O)NCc3ccccc3F)ccc2c1=O was read as MC4R barr agon 14.3*, MOR-DOR inv ag -18.1, MC4R antagonist 2.7, HTR5A ag ctr 2.7, HTR5A inv ag -23.5, OPRM1-OPRD1 ag 4.5, MC4R barr conf 0.0 and MOR-DOR barr ag 3.6.
CN1C(=O)/C(=C/c2ccccc2OCc2cccc(F)c2)NC1=S was read as MC4R barr agon 30.2*, MOR-DOR inv ag -23.5, MC4R antagonist -7.8, HTR5A ag ctr 1.9, HTR5A inv ag -5.0, OPRM1-OPRD1 ag 4.7, MC4R barr conf 5.2 and MOR-DOR barr ag 3.5.
Cc1ccc(C(C)C)c(OCc2ccc(C(=O)N/N=C/c3ccc(O)c(O)c3)cc2)c1 was read as MC4R barr agon 20.0*, MOR-DOR inv ag -19.5, MC4R antagonist 18.1, HTR5A ag ctr 14.2*, HTR5A inv ag -38.2, OPRM1-OPRD1 ag 3.2, MC4R barr conf 9.0* and MOR-DOR barr ag 6.1.
CCCc1ccc(OCC(O)CN2CCN(c3ccccc3)CC2)cc1 (stereo unspecified) was read as MC4R barr agon 3.8, MOR-DOR inv ag -17.0, MC4R antagonist 4.8, HTR5A ag ctr 2.7, HTR5A inv ag -10.4 and OPRM1-OPRD1 ag 3.3.
For CCOc1ccc(CN2CCN(Cc3[nH]c4ccccc4c3C)CC2CCO)cc1 (stereo unspecified) the results were MC4R barr agon 11.7*, MOR-DOR inv ag -96.7, MC4R antagonist 13.6, HTR5A ag ctr 3.7, HTR5A inv ag -10.7, OPRM1-OPRD1 ag 13.5, MC4R barr conf 3.0 and MOR-DOR barr ag 22.4*.
N/C(Cc1ccc(Cl)cc1)=N\OC(=O)c1cccc2ccccc12 was read as MC4R barr agon 10.6*, MOR-DOR inv ag -64.0, MC4R antagonist 3.1, HTR5A ag ctr 10.9, HTR5A inv ag -9.4, OPRM1-OPRD1 ag 10.9, MC4R barr conf 11.5* and MOR-DOR barr ag 12.9.
`CC(=O)c1ccc(NC(=O)c2cnsn2)cc1` gave MC4R barr agon 0.2, MOR-DOR inv ag 9.4, MC4R antagonist 12.0, HTR5A ag ctr 5.2, HTR5A inv ag 16.4 and OPRM1-OPRD1 ag -1.9.
CC(NC(=O)COC(=O)COc1cccc2c1OC(C)(C)C2)c1ccccc1 (stereo unspecified) was read as MC4R barr agon -2.6, MOR-DOR inv ag 13.3, MC4R antagonist -0.8, HTR5A ag ctr 0.4, HTR5A inv ag -1.5 and OPRM1-OPRD1 ag -2.5.
`CCN(CC)S(=O)(=O)c1ccc(-c2nnc(SCC(=O)Nc3ccc4c(c3)OCO4)o2)cc1` gave MC4R barr agon 10.0*, MOR-DOR inv ag 11.2, MC4R antagonist 4.0, HTR5A ag ctr 0.7, HTR5A inv ag -2.9, OPRM1-OPRD1 ag -2.0, MC4R barr conf 2.5 and MOR-DOR barr ag 5.4.
O=C(COc1cccc2ccccc12)N/N=C/C=C/c1ccccc1 was read as MC4R barr agon 9.7*, MOR-DOR inv ag -38.7, MC4R antagonist 2.7, HTR5A ag ctr 1.7, HTR5A inv ag -4.7, OPRM1-OPRD1 ag 5.3, MC4R barr conf 3.9 and MOR-DOR barr ag 5.7.

Compound activity: PubChem BioAssay, The Scripps Research Institute Molecular Screening Center
